pEC50: −log10 of the molar value. ≈ marks a conversion by molar mass, not a printed value. Calls of active or inactive are those of the source. The rule behind the calls is not given here.
Experiments:
[1] = test system: 3T3-L1; assay: Lipid lowering activity in mouse 3T3-L1 cells assessed as reduction in adipogenic cocktail-induced triglyceride levels incubated for 6 days by GPO-POD assay; type: functional, cell-based; settings: for Activity: dose 1-5 µM, time 6.0 day; for pEC50: 3T3-L1, 144 h
How it was run: (§1)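 Confluent 3T3-L1 cells were treated from day 0 in cocktail (IBMX, dexamethasone, insulin) for 3 days, then re-dosed in insulin medium for 3 more days. For dose–response, concentrations were 0–10 µM (0.01, 0.1, 0.3, 1, 3, 10). On day 6, cells were lysed in 0.2% Triton X-100 and TG was measured by GPO-POD and normalized to BCA protein as % of control. EC50 was fitted from the dose–response. N = 4.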

[2] = test system: 3T3-L1; assay: Lipid lowering activity in mouse 3T3-L1 cells assessed as reduction in adipogenic cocktail-induced triglyceride levels at 1 to 5 uM incubated for 6 days by GPO-POD assay relative to control; type: functional; settings: dose 1-5 µM, time 6.0 day; how it was run: as §1
[3] = test system: 3T3-L1; assay: Lipid lowering activity in mouse 3T3-L1 cells assessed as adipogenic cocktail-induced triglyceride levels at 1 uM incubated for 6 days by GPO-POD assay relative to control; type: functional; settings: time 6 day; how it was run: as §1
[4] = test system: 3T3-L1; assay: Cytotoxicity against mouse 3T3-L1 cells assessed as change in LDH releasing level at 5 uM after 6 days by LDH releasing assay; type: cell-based; settings: 3t3-l1, 144 h, time 6 day
How it was run: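 Differentiating 3T3-L1 cells were treated at 5 µM for 6 days. Plates were centrifuged and LDH activity in the supernatant was read at 490 nm. Release was expressed as fold = (treated − blank)/(control − blank), with untreated cells as blank and vehicle-differentiated control set to 1.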

[5] = test system: 3T3-L1; assay: Inhibition of mouse 3T3-L1 cells adipocyte differentiation assessed as reduction in adipogenic cocktail-induced C/EBPdelta mRNA expression after 24 hrs by RT-qPCR analysis; type: functional, cell-based; settings: dose 0.01-1 µM
How it was run: (§2)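 Confluent 3T3-L1 preadipocytes received differentiation cocktail (0.5 mM IBMX, 100 ng/mL dexamethasone, 2 µg/mL insulin) with compound (0.01–1 µM; metformin 1 mM) for 24 h. mRNA was measured by SYBR Green RT-qPCR (30 cycles), normalized to β-actin, with the differentiated control set to 1. N = 4 independent experiments.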

[6] = test system: 3T3-L1; assay: Inhibition of mouse 3T3-L1 cells adipocyte differentiation assessed as reduction in adipogenic cocktail-induced PPARgamma mRNA expression after 24 hrs by RT-qPCR analysis; type: functional, cell-based; settings: dose 0.01-1 µM; how it was run: as §2
[7] = test system: 3T3-L1; assay: Lipid lowering activity in mouse 3T3-L1 cells assessed as reduction in adipogenic cocktail-induced triglyceride levels at 1 uM incubated for 6 days by Oil-red O staining based assay; type: functional, cell-based; settings: time 6.0 day
How it was run: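 Differentiating 3T3-L1 cells were treated at 1 µM for 6 days, then washed with PBS and fixed in 4% formaldehyde for 1 h. Cells were stained with 0.3% Oil Red O for 30 min at room temperature in the dark and imaged at ×200.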

[8] = test system: 3T3-L1; assay: Inhibition of mouse 3T3-L1 cells adipocyte differentiation assessed as reduction in adipogenic cocktail-induced C/EBPbeta mRNA expression after 24 hrs by RT-qPCR analysis; type: functional, cell-based; settings: dose 0.01-1 µM; how it was run: as §2
[9] = test system: 3T3-L1; assay: Lipid lowering activity in mouse 3T3-L1 cells assessed as reduction in adipogenic cocktail-induced triglyceride levels at 1 uM incubated for 6 days by GPO-POD assay relative to control; type: functional; set-up: scale not given: the % may be the effect or the level left; settings: time 6 day; how it was run: as §1
[10] = Intrinsic clearance in Sprague-Dawley rat liver microsomes assessed as rate constant […] up to 60 mins in presence of NADPH by LC-MS/MS analysis; type: ADME, Microsome; settings: read-out: CLH
[11] = test system: 3T3-L1; assay: Inhibition of mouse 3T3-L1 cells adipocyte differentiation assessed as reduction in adipogenic cocktail-induced C/EBPalpha mRNA expression after 24 hrs by RT-qPCR analysis; type: functional, cell-based; settings: dose 0.01-1 µM; how it was run: as §2
[12] = Stability in Sprague-Dawley rat liver microsomes assessed as remaining compound […] up to 60 mins in presence of NADPH by LC-MS/MS analysis; type: ADME, Microsome; settings: read-out: Stabilty
[13] = Aqueous solubility in PBS buffer at pH 7.4 after 24 hrs; type: physicochemical
[14] = Stability in Sprague-Dawley rat liver microsomes assessed as rate constant […] up to 60 mins in presence of NADPH by LC-MS/MS analysis; type: ADME, Microsome
[15] = test system: 3T3-L1; assay: Activation of AMPK pathway in adipogenic cocktail-induced mouse 3T3-L1 cells assessed as increase in phosphorylation AMPKalpha at Thr172 residue at 0.01 to 1 uM after 24 hrs by Western blot analysis; type: cell-based; settings: filed as activator, dose 0.01-1 µM
How it was run: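 Confluent 3T3-L1 pre-adipocytes exposed to adipogenic cocktail for 24 h with or without compound (0, 0.01, 0.1, 1 µM); DMSO vehicle. Lysates analysed by SDS-PAGE/Western blot for pAMPKα (Thr-172), normalized to actin, Ctrl set as 1. N = 4 independent experiments.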

[16] = Half life in Sprague-Dawley rat liver microsomes assessed as rate constant […] up to 60 mins in presence of NADPH by LC-MS/MS analysis; type: ADME, Microsome

SMILES	Activity [1]	Activity [2]	further results
CN(C)CCOc1nc(-c2[nH]c3ccccc3c2C=O)nc2ccccc12	Dose-dependent effect		
O=Cc1c(-c2nc(NCCN3CCCC3)c3ccccc3n2)oc2ccccc12	Dose-dependent effect		
O=Cc1c(-c2nc(OCCN3CCCC3)c3ccccc3n2)[nH]c2ccccc12	Dose-dependent effect		
COc1ccc2[nH]c(-c3nc(NCCCN(C)C)c4ccccc4n3)c(C=O)c2c1	Dose-dependent effect		
O=Cc1c(-c2nc(OCCCN3CCCC3)c3ccccc3n2)[nH]c2ccccc12	Dose-dependent effect		
Cc1c(-c2nc(NCCN3CCCC3)c3ccccc3n2)sc2ccccc12	Dose-dependent effect	Active	
CN(C)CCNc1nc(-c2oc3ccccc3c2C=O)nc2ccccc12	Dose-dependent effect		
CN(C)CCCNc1nc(-c2oc3ccccc3c2C=O)nc2ccccc12	Dose-dependent effect		
CN(C)CCCNc1nc(-c2c(C=O)c3ccccc3n2C)nc2ccccc12	Dose-dependent effect		Activity [3]: 70.4%
Cc1c(-c2nc(NCCCCN3CCCC3)c3ccccc3n2)sc2ccccc12	Dose-dependent effect	Active	
Cc1c(-c2nc(NCCCN(C)C)c3ccccc3n2)[nH]c2ccccc12	Dose-dependent effect	Active	
COc1ccc2[nH]c(-c3nc(NCCCN4CCCC4)c4ccccc4n3)c(C=O)c2c1	Dose-dependent effect		
Cc1c(-c2nc(OCCN3CCCC3)c3ccccc3n2)oc2ccccc12	Dose-dependent effect	Active	
CN(C)CCCOc1nc(-c2[nH]c3ccccc3c2C=O)nc2ccccc12	Dose-dependent effect		
CCN(CC)CCCCNc1nc(-c2[nH]c3ccc(OC)cc3c2C=O)nc2ccccc12	Dose-dependent effect		Activity [4]: Non-Toxic; inhibition [5]: Dose-dependent effect; inhibition [6]: Dose-dependent effect; Activity [7]: Active; inhibition [8]: Dose-dependent effect; pEC50 [1]: 6.04; Activity [9]: >=50%; microsomal CLint [10]: 2.7 µL/min/mg; inhibition [11]: Dose-dependent effect; remaining at 1 h [12]: 84%; solubility at 24 h [13]: 65.9 µg/mL (≈ 148 µM); k el at 1 h [14]: 4.5e-05 s⁻¹; Activity [15]: Active; half-life [16]: 4.28 h
Cc1c(-c2nc(NCCCCN(C)C)c3ccccc3n2)[nH]c2ccccc12	Dose-dependent effect	Active	
Cc1c(-c2nc(OCCCN(C)C)c3ccccc3n2)oc2ccccc12	Dose-dependent effect	Active	
COc1ccc2[nH]c(-c3nc(NCCN4CCCC4)c4ccccc4n3)c(C=O)c2c1	Dose-dependent effect		Activity [4]: Non-Toxic; inhibition [5]: Dose-dependent effect; inhibition [6]: Dose-dependent effect; Activity [7]: Active; inhibition [8]: Dose-dependent effect; pEC50 [1]: 6.51; Activity [9]: >=50%; microsomal CLint [10]: 6.6 µL/min/mg; inhibition [11]: Dose-dependent effect; remaining at 1 h [12]: 66.6%; solubility at 24 h [13]: 56.4 µg/mL (≈ 136 µM); k el at 1 h [14]: 0.00011 s⁻¹; Activity [15]: Active; half-life [16]: 1.75 h
Cc1c(-c2nc(OCCCN3CCCC3)c3ccccc3n2)oc2ccccc12	Dose-dependent effect	Active	

SMILES	Activity [1]	Activity [2]	further results
CCN(CC)CCNc1nc(-c2[nH]c3ccccc3c2C)nc2ccccc12	Dose-dependent effect	Active	
CN(C)CCCCNc1nc(-c2oc3ccccc3c2C=O)nc2ccccc12	Dose-dependent effect		
Cc1c(-c2nc(NCCCN3CCCC3)c3ccccc3n2)[nH]c2ccccc12	Dose-dependent effect	Active	
O=Cc1c(-c2nc(NCCCN3CCCC3)c3ccccc3n2)[nH]c2ccccc12	Dose-dependent effect		Activity [3]: 34.9%
CCN(CC)CCCCNc1nc(-c2[nH]c3ccccc3c2C)nc2ccccc12	Dose-dependent effect	Active	
CN(C)CCCCOc1nc(-c2[nH]c3ccccc3c2C=O)nc2ccccc12	Dose-dependent effect		
Cc1c(-c2nc(NCCN(C)C)c3ccccc3n2)sc2ccccc12	Dose-dependent effect	Active	
Cc1c(-c2nc(OCCN(C)C)c3ccccc3n2)oc2ccccc12	Dose-dependent effect	Active	
Cc1c(-c2nc(NCCN(C)C)c3ccccc3n2)[nH]c2ccccc12	Dose-dependent effect	Active	
CN(C)CCSc1nc(-c2[nH]c3ccccc3c2C=O)nc2ccccc12	Dose-dependent effect		
Cc1c(-c2nc(OCCCCN(C)C)c3ccccc3n2)oc2ccccc12	Dose-dependent effect	Active	
O=Cc1c(-c2nc(NCCCN3CCCC3)c3ccccc3n2)oc2ccccc12	Dose-dependent effect		Activity [3]: 88.7%
Cc1c(-c2nc(NCCCN(C)C)c3ccccc3n2)sc2ccccc12	Dose-dependent effect	Active	
Cc1c(-c2nc(NCCCN3CCCC3)c3ccccc3n2)sc2ccccc12	Dose-dependent effect	Active	
Cc1c(-c2nc(NCCN3CCCC3)c3ccccc3n2)[nH]c2ccccc12	Dose-dependent effect	Active	
COc1ccc2[nH]c(-c3nc(NCCN(C)C)c4ccccc4n3)c(C=O)c2c1	Dose-dependent effect		
CCN(CC)CCCCNc1nc(-c2[nH]c3ccccc3c2C=O)nc2ccccc12	Dose-dependent effect		
CCN(CC)CCSc1nc(-c2[nH]c3ccccc3c2C=O)nc2ccccc12	Dose-dependent effect		
CN(C)CCCNc1nc(-c2c(C=O)c3ccccc3n2Cc2ccccc2)nc2ccccc12	Dose-dependent effect		Activity [3]: 57.1%

From ChEMBL document CHEMBL4732044, “Discovery of a promising agent IQZ23 for the treatment of obesity and related metabolic disorders” (Eur J Med Chem, 2020)
